Measurements as given in ChEMBL document CHEMBL4145642, “Natural Inhibitors of the RhoA-p115 Complex from the Bark of Meiogyne baillonii” (J Nat Prod, 2018).
pIC50: −log10 of the molar value.

Assays:
[1] = molecular target: T1, Rho guanine nucleotide exchange factor 1 (Homo sapiens) (UniProt Q92888); experiment: Inhibition of p115 DHPH22 domain (395 to 766 residues) (unknown origin) interaction with GDP-loaded His-tagged RhoA F25N mutant (1 to 180 residues) assessed as reduction in BODIPY-GTP-GDP exchange at 200 uM pretreated for 30 mins followed by RhoA addition by fluorescence based spectrophotometric method relative to control
T1 sequence (whole entry): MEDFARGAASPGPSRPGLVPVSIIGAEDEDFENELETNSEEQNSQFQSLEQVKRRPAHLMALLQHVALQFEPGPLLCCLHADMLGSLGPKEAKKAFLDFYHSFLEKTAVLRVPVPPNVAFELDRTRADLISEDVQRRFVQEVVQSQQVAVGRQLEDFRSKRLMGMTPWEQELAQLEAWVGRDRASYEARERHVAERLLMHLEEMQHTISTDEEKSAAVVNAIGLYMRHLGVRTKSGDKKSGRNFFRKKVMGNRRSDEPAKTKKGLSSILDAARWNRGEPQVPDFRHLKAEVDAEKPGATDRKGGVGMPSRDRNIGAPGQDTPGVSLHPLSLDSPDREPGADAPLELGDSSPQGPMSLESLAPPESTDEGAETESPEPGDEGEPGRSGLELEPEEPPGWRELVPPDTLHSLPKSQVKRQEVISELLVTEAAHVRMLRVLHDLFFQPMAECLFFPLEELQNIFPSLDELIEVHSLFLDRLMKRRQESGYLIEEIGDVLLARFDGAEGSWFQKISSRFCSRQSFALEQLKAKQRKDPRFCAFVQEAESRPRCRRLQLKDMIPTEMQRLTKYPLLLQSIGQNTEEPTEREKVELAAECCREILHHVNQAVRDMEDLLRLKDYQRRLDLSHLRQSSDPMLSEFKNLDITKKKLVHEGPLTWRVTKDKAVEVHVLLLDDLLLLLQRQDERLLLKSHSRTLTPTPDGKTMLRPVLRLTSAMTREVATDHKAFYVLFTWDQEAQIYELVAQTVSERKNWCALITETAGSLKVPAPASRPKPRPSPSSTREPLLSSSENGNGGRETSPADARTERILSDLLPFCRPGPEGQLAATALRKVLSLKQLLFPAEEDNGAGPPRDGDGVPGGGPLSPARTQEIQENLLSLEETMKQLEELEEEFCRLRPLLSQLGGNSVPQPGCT

[2] = molecular target: Neuroepithelial cell-transforming gene 1 protein (Homo sapiens, UniProt Q7Z628, F25N); experiment: (§1) Inhibition of Net1 (149 to 501 residues) (unknown origin) interaction with GDP-loaded His-tagged RhoA F25N mutant (1 to 180 residues) assessed as reduction in BODIPY-GTP-GDP exchange pretreated for 30 mins followed by RhoA addition by fluorescence based spectrophotometric method
How it was run: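 Exchange is started with 0.1 μM GDP-loaded His-RhoA F25N (1−180). Fluorescence (ex 480/em 540 nm) is read every minute, and initial rate is taken over the first 15 min. Controls are run with and without GEF.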

[3] = molecular target: T2, Neuroepithelial cell-transforming gene 1 protein (Homo sapiens) (UniProt Q7Z628); experiment: as §1, with “exchange at 200 uM” for “exchange”, “method relative to control” for “method”
T2 sequence (whole entry): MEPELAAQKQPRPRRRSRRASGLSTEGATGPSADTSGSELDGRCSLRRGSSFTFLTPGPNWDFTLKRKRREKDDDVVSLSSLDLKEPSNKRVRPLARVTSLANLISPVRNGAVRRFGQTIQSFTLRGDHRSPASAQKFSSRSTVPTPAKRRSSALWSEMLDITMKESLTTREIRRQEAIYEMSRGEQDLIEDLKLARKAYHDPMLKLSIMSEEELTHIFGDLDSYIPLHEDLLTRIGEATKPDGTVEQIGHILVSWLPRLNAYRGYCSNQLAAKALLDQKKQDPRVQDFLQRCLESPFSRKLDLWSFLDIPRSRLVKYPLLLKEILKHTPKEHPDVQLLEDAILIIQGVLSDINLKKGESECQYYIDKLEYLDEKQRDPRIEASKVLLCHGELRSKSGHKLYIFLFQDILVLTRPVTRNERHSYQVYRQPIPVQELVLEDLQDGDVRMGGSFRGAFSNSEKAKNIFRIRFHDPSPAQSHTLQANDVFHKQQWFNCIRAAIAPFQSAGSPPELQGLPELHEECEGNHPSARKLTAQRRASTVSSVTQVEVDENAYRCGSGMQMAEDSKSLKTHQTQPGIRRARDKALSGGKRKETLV

[4] = molecular target: Rho guanine nucleotide exchange factor 1 (Homo sapiens, UniProt Q92888, F25N); experiment: Inhibition of p115 DHPH22 domain (395 to 766 residues) (unknown origin) interaction with GDP-loaded His-tagged RhoA F25N mutant (1 to 180 residues) assessed as reduction in BODIPY-GTP-GDP exchange pretreated for 30 mins followed by RhoA addition by fluorescence based spectrophotometric method

SMILES	inhibition [1] [%]	pIC50 [2]	inhibition [3] [%]	pIC50 [4]
CN1CCc2cc3c(c4c2c1cc1ccccc14)OCO3 [DEHYDROROEMERINE]	21	3.92	83	
COc1c(O)cc2c3c(cc4ccccc4c13)NC(=O)C2=O	0		4	
COc1cc(C)c2c(c1C=O)Oc1c(c(C)c(O)c3c1C(O)OC3=O)OC2=O (stereo unspecified) [STICTIC ACID]	50.5			3.73
COc1cc(C)c2c(c1)Oc1c(cc(OC)cc1C(=O)O)OC2=O	1		5	
C=CCC/C=C/C#CC#CCCCCCCCC(=O)O	0			
C=CCC/C=C\C#CC#CCCCCCC[C@H]1C(=O)O[C@H](C)[C@@H]1OC(C)=O	0			
COc1c(O)cc2c3c(cc4c(O)cccc4c13)NC2=O	0		5	
C=CCC/C=C\C#CC#CCCCCCCC1=C[C@@H](C)OC1=O	0			
C=CCC/C=C/C#CC#CCCCCCCCC[C@H]1C(=O)O[C@H](C)[C@@H]1OC(C)=O	0			
C=CCC/C=C/C#CC#CCCCCCC[C@H]1C(=O)O[C@H](C)[C@@H]1OC(C)=O	10			
